Measurements as given in ChEMBL document CHEMBL1131446, “New 1,4-dihydropyridines conjugated to furoxanyl moieties, endowed with both nitric oxide-like and calcium channel antagonist vasodilator activities” (J Med Chem, 1998).

Tests used:
[1] = biological target: T1, Voltage-dependent L-type calcium channel subunit alpha-1D (Rattus norvegicus, UniProt P27732); test: Binding affinity for L-type [Ca2+] channels was measured through displacement of [3H]nitrendipine on rat cortex homogenates.; format: tissue-based
[2] = species: Rattus norvegicus; test: Vasodilator activity was measured on rat aorta in the presence of methylene blue (MB).
[3] = biological target: T1, Voltage-dependent L-type calcium channel subunit alpha-1D; test: Inhibitory concentration for L-type [Ca2+] channels was measured through displacement of [3H]nitrendipine on rat cortex homogenates.; format: tissue-based
[4] = species: Rattus norvegicus; test: Vasodilator activity was measured on rat aorta.
[5] = species: Rattus norvegicus; test: […]; format: functional
Summary of the method: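 Nitrite formation measured as an index of NO release. Compound incubated in pH 7.4 buffer with a 50-fold molar excess of L-cysteine at 37 °C. After 1 h, nitrite was detected by the Griess reaction. Values are expressed as % NO₂⁻ (mol/mol).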

T1 sequence (P27732 whole entry): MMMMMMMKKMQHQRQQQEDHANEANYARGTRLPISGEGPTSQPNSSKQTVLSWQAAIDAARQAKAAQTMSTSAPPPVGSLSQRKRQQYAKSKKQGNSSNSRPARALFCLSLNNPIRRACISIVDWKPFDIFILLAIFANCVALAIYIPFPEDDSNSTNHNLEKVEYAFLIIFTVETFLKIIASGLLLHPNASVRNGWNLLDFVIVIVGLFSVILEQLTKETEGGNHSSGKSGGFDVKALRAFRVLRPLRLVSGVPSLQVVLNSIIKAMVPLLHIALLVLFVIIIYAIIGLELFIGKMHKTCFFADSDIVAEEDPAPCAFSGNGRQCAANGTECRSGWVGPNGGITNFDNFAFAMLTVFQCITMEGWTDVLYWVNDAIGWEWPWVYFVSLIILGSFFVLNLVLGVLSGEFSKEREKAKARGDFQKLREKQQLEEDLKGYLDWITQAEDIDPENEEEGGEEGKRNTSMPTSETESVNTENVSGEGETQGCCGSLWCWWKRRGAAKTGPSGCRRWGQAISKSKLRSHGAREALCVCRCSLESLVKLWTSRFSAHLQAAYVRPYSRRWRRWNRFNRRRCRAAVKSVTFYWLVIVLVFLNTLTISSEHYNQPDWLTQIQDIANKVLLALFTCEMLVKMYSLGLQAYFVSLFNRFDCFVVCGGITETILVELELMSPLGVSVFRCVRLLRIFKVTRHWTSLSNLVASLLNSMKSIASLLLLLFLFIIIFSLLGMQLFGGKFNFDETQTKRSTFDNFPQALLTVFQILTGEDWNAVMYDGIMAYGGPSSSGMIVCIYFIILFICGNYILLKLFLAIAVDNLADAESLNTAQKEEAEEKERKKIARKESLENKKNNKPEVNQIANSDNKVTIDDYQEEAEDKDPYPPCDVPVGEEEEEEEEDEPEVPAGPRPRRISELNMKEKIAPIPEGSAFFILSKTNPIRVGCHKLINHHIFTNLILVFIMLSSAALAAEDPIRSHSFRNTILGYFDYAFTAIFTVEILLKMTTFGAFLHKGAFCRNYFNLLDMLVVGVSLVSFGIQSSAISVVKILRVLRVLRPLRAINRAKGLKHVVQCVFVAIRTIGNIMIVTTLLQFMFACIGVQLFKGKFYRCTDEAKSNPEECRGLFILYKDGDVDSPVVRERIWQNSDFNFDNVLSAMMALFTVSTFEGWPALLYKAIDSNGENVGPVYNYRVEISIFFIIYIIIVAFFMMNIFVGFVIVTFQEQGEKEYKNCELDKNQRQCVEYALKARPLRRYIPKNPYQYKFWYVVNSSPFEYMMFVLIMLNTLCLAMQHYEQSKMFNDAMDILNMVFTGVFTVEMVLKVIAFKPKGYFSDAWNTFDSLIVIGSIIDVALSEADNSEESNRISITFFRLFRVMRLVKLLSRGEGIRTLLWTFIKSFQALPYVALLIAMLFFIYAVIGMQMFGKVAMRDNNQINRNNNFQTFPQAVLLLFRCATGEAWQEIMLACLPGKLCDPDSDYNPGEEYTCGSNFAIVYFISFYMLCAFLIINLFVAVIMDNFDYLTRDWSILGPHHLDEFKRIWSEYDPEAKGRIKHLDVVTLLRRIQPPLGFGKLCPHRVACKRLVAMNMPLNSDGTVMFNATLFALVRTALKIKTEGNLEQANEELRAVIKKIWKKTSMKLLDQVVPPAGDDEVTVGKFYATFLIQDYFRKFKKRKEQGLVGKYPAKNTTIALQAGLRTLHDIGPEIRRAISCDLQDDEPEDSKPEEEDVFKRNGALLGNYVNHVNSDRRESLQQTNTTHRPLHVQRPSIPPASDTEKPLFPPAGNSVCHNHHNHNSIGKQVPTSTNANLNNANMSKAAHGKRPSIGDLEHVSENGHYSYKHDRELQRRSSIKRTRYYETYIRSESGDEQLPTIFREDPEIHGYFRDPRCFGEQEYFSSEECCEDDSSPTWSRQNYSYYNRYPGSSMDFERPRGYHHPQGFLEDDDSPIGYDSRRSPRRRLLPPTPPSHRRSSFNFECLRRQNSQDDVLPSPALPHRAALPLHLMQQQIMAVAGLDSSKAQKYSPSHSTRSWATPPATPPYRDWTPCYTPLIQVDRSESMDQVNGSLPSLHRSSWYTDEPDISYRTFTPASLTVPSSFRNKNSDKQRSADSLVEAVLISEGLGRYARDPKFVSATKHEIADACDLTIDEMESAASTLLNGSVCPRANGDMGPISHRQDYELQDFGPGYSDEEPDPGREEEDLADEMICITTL

Row | SMILES | Ki [1] [nM] | EC50 iGC [2] [nM] | IC50 [3] [nM] | EC50 [4] [nM] | Nitric oxide [5] [%]
1 | COC(=O)C1=C(C)N=C(C)/C(=C(/O)OC)C1c1cccc(OCc2c(C)no[n+]2[O-])c1 (centres undefined) | 280 | 400 | 610 | 400 | <0.5
2 | COC(=O)C1=C(C)N=C(C)/C(=C(/O)OC)C1c1ccccc1OCc1nonc1C(N)=O (centres undefined) | 400 | 910 | 880 | 970 | 
3 | COC(=O)C1=C(C)N=C(C)/C(=C(/O)OC)C1c1ccccc1OCc1no[n+]([O-])c1C(N)=O (centres undefined) | 670 | 940 | 1500 | 550 | 13
4 | COC(=O)C1=C(C)N=C(C)/C(=C(/O)OC)C1c1cccc(OCc2nonc2C#N)c1 (centres undefined) | 270 | 300 | 590 | 310 | 
5 | COC(=O)C1=C(C)N=C(C)/C(=C(/O)OC)C1c1cccc(OCc2c(C#N)no[n+]2[O-])c1 (centres undefined) | 220 |  | 500 | 11 | 31.5
6 | COC(=O)C1=C(C)N=C(C)/C(=C(/O)OC)C1c1cccc(OCCO[N+](=O)[O-])c1 (centres undefined) | 440 | 750 | 970 | 750 | <0.5
7 | COC(=O)C1=C(C)N=C(C)/C(=C(/O)OC)C1c1cccc(OCc2nonc2C)c1 (centres undefined) | 320 | 620 | 720 | 640 | 
8 | COC(=O)C1=C(C)N=C(C)/C(=C(/O)OC)C1c1cccc(OCc2nonc2C(N)=O)c1 (centres undefined) | 2300 | 3300 | 5100 | 3500 | 
9 | COC(=O)C1=C(C)N=C(C)/C(=C(/O)OC)C1c1cccc(OCc2no[n+]([O-])c2C#N)c1 (centres undefined) | 230 |  | 500 | 3.3 | 43.8
10 | COC(=O)C1=C(C)N=C(C)/C(=C(/O)OC)C1c1ccccc1OCc1c(C(N)=O)no[n+]1[O-] (centres undefined) | 350 | 640 | 780 | 560 | 12.3
11 | COC(=O)C1=C(C)N=C(C)/C(=C(/O)OC)C1c1cccc(OCc2no[n+]([O-])c2C(N)=O)c1 (centres undefined) | 920 | 1500 | 2000 | 710 | 6
12 | COC(=O)C1=C(C)N=C(C)/C(=C(/O)OC)C1c1cccc(OCc2c(C(N)=O)no[n+]2[O-])c1 (centres undefined) | 1600 | 3700 | 3600 | 1200 | 7.6
13 | COC(=O)C1=C(C)N=C(C)/C(=C(/O)OC)C1c1cccc(OCc2no[n+]([O-])c2C)c1 (centres undefined) | 370 | 540 | 820 | 500 | <0.5
14 | COC(=O)C1=C(C)NC(C)=C(C(=O)OC)C1c1ccccc1[N+](=O)[O-] [NIFEDIPINE] |  | 3.4 |  | 3.2 | 

The next lines start with results.

Row | Ki [1] [nM] | EC50 iGC [2] [nM] | IC50 [3] [nM] | EC50 [4] [nM] | SMILES | Nitric oxide [5] [%]
15 | 21 | 22 | 27 | 4.4 | COC(=O)C1=C(C)N=C(C)/C(=C(/O)OC)C1c1ccccc1OCc1no[n+]([O-])c1C#N (centres undefined) | 40.8
16 | 27 | 46 | 59 | 41 | COC(=O)C1=C(C)N=C(C)/C(=C(/O)OC)C1c1ccccc1OCc1nonc1C (centres undefined) | 
17 | 18 | 46 | 40 | 43 | COC(=O)C1=C(C)N=C(C)/C(=C(/O)OC)C1c1ccccc1OCc1no[n+]([O-])c1C (centres undefined) | 0.9
18 | 4.7 | 6.6 | 10 | 6.6 | COC(=O)C1=C(C)N=C(C)/C(=C(/O)OC)C1c1ccccc1OCc1nonc1C#N (centres undefined) | 
19 | 32 | 76 | 72 | 78 | COC(=O)C1=C(C)N=C(C)/C(=C(/O)OC)C1c1ccccc1OCc1c(C)no[n+]1[O-] (centres undefined) | 1.8
20 | 38 | 54 | 85 | 56 | COC(=O)C1=C(C)N=C(C)/C(=C(/O)OC)C1c1ccccc1OCCO[N+](=O)[O-] (centres undefined) | <0.5
21 | 30 | 50 | 67 | 9.4 | COC(=O)C1=C(C)N=C(C)/C(=C(/O)OC)C1c1ccccc1OCc1c(C#N)no[n+]1[O-] (centres undefined) | 24
